E-sel inducer = E-selectin induction on HUVECs; AID 686992; 0.37% of 260,000 active; activation, % at 7.58 µM; P16581; HUVEC E-selectin immunofluorescence imaging; normalized: neutral wells 0, TNF-alpha wells 100;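 active means mean E-selectin-positive cell signal at least 10% of the positive control, reached in at least 60% of replicates, without over 20% cell loss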
Target sequence (P16581 whole entry, looked up): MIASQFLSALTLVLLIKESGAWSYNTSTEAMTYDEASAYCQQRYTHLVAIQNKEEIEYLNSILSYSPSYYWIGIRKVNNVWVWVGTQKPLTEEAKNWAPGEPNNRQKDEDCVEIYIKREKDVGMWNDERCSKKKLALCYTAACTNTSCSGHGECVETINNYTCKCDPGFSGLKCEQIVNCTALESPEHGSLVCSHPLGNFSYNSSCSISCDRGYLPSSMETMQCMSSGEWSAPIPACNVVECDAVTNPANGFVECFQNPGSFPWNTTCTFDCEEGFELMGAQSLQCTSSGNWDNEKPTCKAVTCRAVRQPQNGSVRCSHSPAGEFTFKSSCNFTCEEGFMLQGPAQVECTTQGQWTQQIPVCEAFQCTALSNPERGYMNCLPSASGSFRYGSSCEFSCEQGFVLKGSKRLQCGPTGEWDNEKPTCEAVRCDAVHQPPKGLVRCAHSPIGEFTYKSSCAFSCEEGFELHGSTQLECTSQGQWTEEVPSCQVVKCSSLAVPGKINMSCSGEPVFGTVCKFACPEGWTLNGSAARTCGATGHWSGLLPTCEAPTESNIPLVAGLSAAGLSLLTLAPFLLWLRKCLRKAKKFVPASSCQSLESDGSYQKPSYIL
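Test system: HUVEC | Signal: Immunofluorescence imaging | Read-out: Percent E-selectin-positive cells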
An asterisk follows results filed as active. Only a selection was taken, and hits are over-represented in it overall.

Screening COc1ccc2[nH]c3c(c2c1)CCN1C(=O)C(CC(=O)NCc2ccco2)C[C@H](C(=O)N2CCCCC2)[C@@]31C (some centres not stated) returned E-sel inducer -0.2.
`C[C@H](CO)N1C[C@H](C)[C@H](CN(C)C(=O)Nc2ccc3c(c2)OCO3)Oc2c(NS(=O)(=O)c3cn(C)cn3)cccc2C1=O` gave E-sel inducer -6.0.
`CC(=O)NC[C@@H]1[C@@H](c2ccc(C3=CCCC3)cc2)[C@@H](CO)N1C(=O)C1CC1` gave E-sel inducer -0.1.
Cc1noc(C)c1S(=O)(=O)Nc1ccc2c(c1)CC(=O)N([C@H](C)CO)C[C@@H](C)[C@H](CN(C)C(=O)Nc1cccc3ccccc13)O2 was read as E-sel inducer 32.1*.
Screening O=C1S/C(=C\c2cccs2)C(=O)N1c1ccc(O)cc1 returned E-sel inducer -0.2.
Screening CC(C)C(=O)Nc1ccc2c(c1)C(=O)N(C)[C@@H]1CC[C@H](CC(=O)NCCCN(C)C)O[C@@H]1CO2 returned E-sel inducer 0.0.
For Cc1noc(C)c1S(=O)(=O)Nc1ccc2c(c1)C(=O)N([C@@H](C)CO)C[C@@H](C)[C@@H](CN(C)Cc1ccc(Cl)c(Cl)c1)OCCCC[C@@H](C)O2 the results were E-sel inducer -0.2.
For CO[C@H]1CN(C)C(=O)c2cc(NS(C)(=O)=O)ccc2OC[C@H](C)N(C(=O)CC2CC2)C[C@H]1C the results were E-sel inducer 1.5.
For COCCNC(=O)C[C@@H]1C=C[C@@H](NS(=O)(=O)c2ccc(C)cc2)[C@@H](CO)O1 the results were E-sel inducer 0.4.
For C[C@@H]1CN([C@H](C)CO)C(=O)Cc2cc(NC(=O)Nc3ccc4c(c3)OCO4)ccc2O[C@@H]1CN(C)Cc1ccc(Cl)c(Cl)c1 the results were E-sel inducer -13.0.
For O=C([C@@H]1[C@@H](CO)[C@@H]2Cn3c(ccc(-c4cncnc4)c3=O)[C@@H]2N1CC1CC1)N1CCCCC1 the results were E-sel inducer 0.1.
Screening COc1ccccc1NS(=O)(=O)c1c(C)[nH]c(C)c1C(=O)N1CCCC1 returned E-sel inducer 49.8*.
C[C@H](CO)N1C[C@H](C)[C@H](CN(C)C(=O)Nc2ccc(F)cc2)Oc2ccc(NC(=O)CCC(F)(F)F)cc2CC1=O was read as E-sel inducer -0.5.
For COc1ccc(CCCc2nc3ccccc3[nH]2)cc1 the results were E-sel inducer -0.4.
`C[C@H](CO)N1C[C@H](C)[C@@H](CN(C)S(=O)(=O)c2ccc(Cl)cc2)Oc2ccc(NS(=O)(=O)c3ccc(F)cc3)cc2CC1=O` gave E-sel inducer 58.9*.
Screening CCC(C)NC(=O)c1cn(-c2cccc(OC)c2)c(=O)c2ccccc12 (configuration not stated) returned E-sel inducer 0.9.
C[C@H]1CN([C@@H](C)CO)C(=O)c2cccc(NS(=O)(=O)c3cccs3)c2O[C@@H]1CN(C)C(=O)Nc1ccc2c(c1)OCO2 was read as E-sel inducer -13.7.
`Cc1ccccc1S(=O)(=O)N1CCCCN2[C@H](CO)[C@@H](c3ccc(-c4cncnc4)cc3)[C@@H]2C1` gave E-sel inducer -0.7.
For C[C@@H]1CN([C@H](C)CO)C(=O)Cc2cc(NC(=O)Nc3ccc4c(c3)OCO4)ccc2O[C@@H]1CN(C)Cc1ccc2c(c1)OCO2 the results were E-sel inducer 0.4.
`COc1ccc(NC(=O)N(C)C[C@@H]2Oc3ccc(NC(=O)Nc4ccccc4)cc3C(=O)N([C@@H](C)CO)C[C@@H]2C)cc1` gave E-sel inducer 0.2.
Screening C[C@H]1CN([C@@H](C)CO)C(=O)c2cc(NS(=O)(=O)c3cn(C)cn3)ccc2O[C@H]1CN(C)C(=O)Nc1ccc2c(c1)OCO2 returned E-sel inducer 6.4.
COc1cccc(CNC(=O)C[C@H]2CC[C@@H]3[C@@H](COc4ccc(NC(C)=O)cc4C(=O)N3C)O2)c1 was read as E-sel inducer -0.1.
Screening Cc1ccc(NC(=O)C(=O)C2C(=O)Nc3ccccc32)cc1 (configuration not stated) returned E-sel inducer 1.1.
`COc1cccc(C2C(=O)c3ccccc3C2=O)c1` gave E-sel inducer 65.5*.
C[C@@H]1CN([C@H](C)CO)C(=O)c2cc(-c3ccc(C(=O)N(C)C)cc3)cnc2O[C@@H]1CN(C)C was read as E-sel inducer 0.3.
For O=C(O)C[C@@H]1CC[C@@H](NC(=O)CCN2CCCCC2)[C@@H](CO)O1 the results were E-sel inducer -0.2.
`COc1ccc2c3c([nH]c2c1)[C@@H](CO)N(Cc1ccc(F)cc1)CC31CCN(C)CC1` gave E-sel inducer -0.1.
For COC(CNC(=O)[C@H](Cc1ccccc1)N1Cc2ccccc2C1=O)OC the results were E-sel inducer 0.2.
`O=C1Nc2ccccc2C1Cc1ccccn1` (configuration not stated) gave E-sel inducer 48.3*.
Screening N/C(=N\OC(=O)COc1cc(Cl)c(Cl)cc1Cl)c1ccncc1 returned E-sel inducer 73.7*.
Screening NC(=O)C1CCN(c2nc(-c3ccccc3N)cs2)CC1 returned E-sel inducer 0.6.
C[C@@H]1CN([C@H](C)CO)C(=O)Cc2cc(NC(=O)Nc3ccc(F)cc3)ccc2O[C@@H]1CN(C)C(=O)Nc1cccc2ccccc12 was read as E-sel inducer 0.0.
Screening C[C@@H]1CN([C@H](C)CO)C(=O)Cc2cc(NC(=O)Nc3ccccc3)ccc2O[C@@H]1CN(C)Cc1ccc(Cl)c(Cl)c1 returned E-sel inducer 0.9.
`C[C@@H]1CN([C@H](C)CO)C(=O)c2cc(NS(=O)(=O)c3cccs3)ccc2O[C@H]1CN(C)C(=O)Nc1ccc(F)cc1` gave E-sel inducer 0.2.
`O=C(C[C@H]1CC[C@@H]2[C@H](COC[C@H](O)CN2C(=O)c2ccc(F)cc2)O1)Nc1ccc(-c2ccccc2)cc1` gave E-sel inducer 0.6.
CC(C)NC(=O)Nc1ccc2c(c1)CC(=O)N([C@@H](C)CO)C[C@H](C)[C@@H](CN(C)Cc1ccc(Cl)c(Cl)c1)O2 was read as E-sel inducer -26.0.
Cc1c(C(=O)NCc2ccco2)oc2ccccc12 was read as E-sel inducer 48.4*.
For C[C@H](CO)N1C[C@H](C)[C@@H](CN(C)C(=O)c2ccccn2)Oc2ncc(C3=CCCC3)cc2C1=O the results were E-sel inducer -0.8.
`CCCNC(=O)N[C@H]1C=C[C@@H](CC(=O)NCCc2ccccc2)O[C@H]1CO` gave E-sel inducer 0.0.
O=C(C[C@H]1CC[C@H](NC(=O)Nc2ccc(F)cc2)[C@H](CO)O1)NCc1ccccn1 was read as E-sel inducer -0.4.
CO[C@@H]1CN(C)C(=O)c2cc(NC(=O)Nc3ccccc3)ccc2OC[C@H](C)N(CC2CC2)C[C@@H]1C was read as E-sel inducer 0.2.
`O=C(CCN1C(=O)/C(=C\c2cccs2)SC1=S)Nc1ccccn1` gave E-sel inducer 15.9.
`C[C@@H]1CCCCO[C@H](CN(C)CC2CCCCC2)[C@H](C)CN([C@H](C)CO)C(=O)c2cc(NC(=O)Nc3ccccc3)ccc2O1` gave E-sel inducer -0.3.
For C[C@@H]1CN([C@@H](C)CO)C(=O)c2cccc(NC(=O)Nc3ccccc3)c2O[C@@H]1CN(C)S(=O)(=O)c1ccccc1 the results were E-sel inducer -3.2.
`CS(=O)(=O)NCCNc1ccc(Cl)cc1[N+](=O)[O-]` gave E-sel inducer -0.2.
For O=C(O)CN1C(=O)/C(=C\c2cc(Br)ccc2OCc2ccc(Cl)cc2)SC1=S the results were E-sel inducer 49.3*.
For C[C@H]1CN([C@@H](C)CO)C(=O)c2cccc(NC(=O)C3CC3)c2O[C@H]1CN(C)C(=O)Nc1ccc(C(F)(F)F)cc1 the results were E-sel inducer 0.0.
